The source of these data is paper PMC9890135 (Molecular Cancer Therapeutics, 2022).

For data set [1] the following is noted: humans; preliminary phase I data (NCT03845166); cited from earlier work.
Another data set has as its system HUVEC cells. In words: Cellular proliferation, BrdU incorporation ELISA. The format is cell-based. Conditions: Homo sapiens, 48 h, read-out: Proliferation IC50. The procedure, abridged:
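HUVEC seeded at 1,500 cells/well in triplicate in VEGF-containing endothelial growth medium, overnight at 37°C, 5% CO2. Serial dilutions added for 48 h. BrdU labelling 2 h at 37°C, FixDenat 30 min at RT, anti-BrdU-POD 90 min at RT, washes, then chemiluminescent substrate read.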
A general note: Incorporation of labelled thymidine or its analogues reports DNA synthesis.

In the next data set the test system is MDA-MB-231 tumors. Put plainly: MDA-MB-231 xenograft tumor growth. It is filed as in vivo, mice. Conditions: 14 days, oral. The procedure, abridged: (§1)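 Human tumour cells inoculated into the rear flank. Mice randomised at mean volumes of ~200 mm3 (Hs 746T), ~120 mm3 (MDA-MB-231), ~100 mm3 (NCI-H441) or ~90 mm3 (SNU-5). Oral gavage once daily with test compound or vehicle. Tumour volume and body weight measured at least twice weekly. […], using mean volumes at extraction and dosing start.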

A further data set concerns the target MET (Homo sapiens, UniProt P08581). Put plainly: Inhibition of receptor phosphorylation, ELISA, PC-3 cells/HGF. The format is cell-based. On the technique in general: In an ELISA, binding on a coated surface is turned into a signal by an enzyme label.
The target of another data set is T1, MER (Homo sapiens, UniProt Q12866).
T1 sequence (Q12866 21-999): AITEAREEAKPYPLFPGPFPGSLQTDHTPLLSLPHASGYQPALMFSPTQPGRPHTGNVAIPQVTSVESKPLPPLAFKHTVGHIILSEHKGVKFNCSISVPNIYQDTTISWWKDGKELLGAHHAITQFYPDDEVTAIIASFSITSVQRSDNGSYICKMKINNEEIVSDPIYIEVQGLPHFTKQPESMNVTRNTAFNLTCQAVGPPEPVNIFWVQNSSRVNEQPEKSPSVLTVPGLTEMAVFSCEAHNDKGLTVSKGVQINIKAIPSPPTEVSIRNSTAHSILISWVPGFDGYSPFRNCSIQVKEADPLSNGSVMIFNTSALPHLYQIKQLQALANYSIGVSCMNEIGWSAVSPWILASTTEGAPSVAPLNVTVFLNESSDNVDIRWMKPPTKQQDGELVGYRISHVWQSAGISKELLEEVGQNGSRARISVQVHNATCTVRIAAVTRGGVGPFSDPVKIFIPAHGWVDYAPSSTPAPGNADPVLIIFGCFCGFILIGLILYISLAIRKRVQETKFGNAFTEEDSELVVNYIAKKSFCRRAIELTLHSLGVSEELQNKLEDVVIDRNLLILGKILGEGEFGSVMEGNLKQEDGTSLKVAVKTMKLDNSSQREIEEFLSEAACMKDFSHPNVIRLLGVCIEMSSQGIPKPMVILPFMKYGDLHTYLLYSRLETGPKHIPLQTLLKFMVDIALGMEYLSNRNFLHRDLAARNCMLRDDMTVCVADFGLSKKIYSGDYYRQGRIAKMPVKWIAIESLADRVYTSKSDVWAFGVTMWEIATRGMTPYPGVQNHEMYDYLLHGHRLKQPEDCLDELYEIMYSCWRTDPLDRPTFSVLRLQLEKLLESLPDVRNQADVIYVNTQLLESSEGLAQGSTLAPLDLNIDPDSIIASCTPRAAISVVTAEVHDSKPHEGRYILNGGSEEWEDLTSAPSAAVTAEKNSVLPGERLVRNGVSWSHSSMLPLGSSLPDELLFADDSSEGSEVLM
In words: Inhibition of receptor phosphorylation, ELISA, MERTK-transfected 293A cells. The format is cell-based.

For data set [2] the following is noted: rats; cited from earlier work.
Data set [3] has as its system primary human CD14+ monocyte-derived M2 macrophages. Put plainly: Macrophage M2 to M1 repolarization. The format is cell-based. Conditions: 2, 4, and 6 μmol/L XL092 for 7 days; 5 donors. The procedure, abridged: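 CD14+ monocytes (1.0 × 10^6 cells/mL) differentiated 6 days into M2 macrophages, then cryopreserved. Thawed cells seeded at 2.0 × 10^5/well in M2 differentiation medium and exposed to 2, 4 or 6 μmol/L for 7 days at 37°C, 5% CO2, with medium and compound renewed on day 4; triplicate per donor, 5 donors. After Fc block, stained with anti-CD163 and 7-AAD. Viable CD163−/CD163+ ratio expressed as fold change versus DMSO.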

The next data set relates to SNU-5 tumors. Put plainly: SNU-5 xenograft tumor growth. It is filed as in vivo, mice. As to conditions: 14 days, oral. The procedure, abridged: as §1

Like-named read-outs stand apart in the source and are kept apart here.

Chain of MET (P08581 25-1390): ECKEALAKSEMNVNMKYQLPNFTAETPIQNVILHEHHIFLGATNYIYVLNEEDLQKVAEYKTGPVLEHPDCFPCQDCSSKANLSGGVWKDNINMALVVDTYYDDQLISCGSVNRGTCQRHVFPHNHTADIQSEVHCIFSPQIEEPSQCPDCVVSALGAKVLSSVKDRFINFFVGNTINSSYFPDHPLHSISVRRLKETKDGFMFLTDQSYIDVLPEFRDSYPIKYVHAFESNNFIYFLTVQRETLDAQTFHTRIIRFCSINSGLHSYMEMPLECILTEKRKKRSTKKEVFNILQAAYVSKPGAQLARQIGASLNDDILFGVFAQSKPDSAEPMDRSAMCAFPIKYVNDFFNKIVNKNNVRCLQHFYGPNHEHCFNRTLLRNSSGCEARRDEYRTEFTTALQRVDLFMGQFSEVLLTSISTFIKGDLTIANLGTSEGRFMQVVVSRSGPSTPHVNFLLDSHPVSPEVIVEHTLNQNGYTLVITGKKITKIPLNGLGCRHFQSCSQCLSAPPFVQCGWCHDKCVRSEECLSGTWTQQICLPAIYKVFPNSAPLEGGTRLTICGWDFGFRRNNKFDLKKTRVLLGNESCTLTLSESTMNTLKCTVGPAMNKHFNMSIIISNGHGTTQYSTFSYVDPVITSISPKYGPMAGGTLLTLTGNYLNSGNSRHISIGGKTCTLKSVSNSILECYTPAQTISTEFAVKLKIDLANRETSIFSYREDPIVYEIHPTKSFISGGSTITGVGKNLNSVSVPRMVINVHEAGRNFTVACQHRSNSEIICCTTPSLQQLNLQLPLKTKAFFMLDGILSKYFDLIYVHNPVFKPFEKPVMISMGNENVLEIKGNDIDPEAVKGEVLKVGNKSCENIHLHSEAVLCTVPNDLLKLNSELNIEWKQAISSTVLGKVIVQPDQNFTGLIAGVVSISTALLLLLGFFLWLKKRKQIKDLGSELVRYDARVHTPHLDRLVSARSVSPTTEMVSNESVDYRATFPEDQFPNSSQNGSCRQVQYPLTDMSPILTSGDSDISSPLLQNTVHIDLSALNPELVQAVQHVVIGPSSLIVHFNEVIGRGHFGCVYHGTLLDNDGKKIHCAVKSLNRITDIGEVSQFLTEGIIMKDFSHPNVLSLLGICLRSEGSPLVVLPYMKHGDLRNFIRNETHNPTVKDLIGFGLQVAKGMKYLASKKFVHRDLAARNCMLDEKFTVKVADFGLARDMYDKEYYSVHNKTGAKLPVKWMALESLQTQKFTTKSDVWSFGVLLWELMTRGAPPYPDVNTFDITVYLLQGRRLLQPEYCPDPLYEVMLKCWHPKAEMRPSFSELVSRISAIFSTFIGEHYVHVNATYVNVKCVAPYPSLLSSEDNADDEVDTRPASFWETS

Take `CNC(=O)c1cc2c(Oc3ccc(NC(=O)C4(C(=O)Nc5ccc(F)cc5)CC4)cc3)ccnc2cc1OC` [XL092]: the half-life entry in data set [1] is listed as “approximately 24 hours”; in data set [2], “approximately 7 hours”. The IC50 is 10.4 nM with HUVEC cells, 11.9 ± 1.55 nM at MET and 6.01 ± 1.56 nM at MER. Further, the Tumor growth inhibition with MDA-MB-231 tumors (3 mg/kg/day) amounted to 73.6%; with MDA-MB-231 tumors (10 mg/kg/day), 78.6%; in the data set on SNU-5 tumors (3 mg/kg/day), 54.2%; in the data set with SNU-5 tumors (10 mg/kg/day), 94.7%. The “M1 (CD163-negative) to M2 (CD163-positive) ratio” value in data set [3] is “dose-dependent increases”.
